Bioassay records deposited in PubChem by Johns Hopkins Ion Channel Center.
TRPC4 PAM: positive allosteric modulators of TRPC4, primary screen, cell-based, mouse TRPC4beta, HEK293 mu-opioid, Fluo-4 calcium. Short transient receptor potential channel 4 (Mus musculus), Q9QUQ5. DAMGO EC20, Fluo-4 Ca2+ flux; active compounds read high. B-score at 10 µM. hit rate 0.42% among 310,000. AID 2227, 2009;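 active = B-score of calcium response area above 5 SD of library B-scores, with initial fluorescence ratio within 5 SD of library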;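 also: B-score of integrated fluorescence ratio over time as area under calcium response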
Target sequence (Q9QUQ5 whole entry, looked up): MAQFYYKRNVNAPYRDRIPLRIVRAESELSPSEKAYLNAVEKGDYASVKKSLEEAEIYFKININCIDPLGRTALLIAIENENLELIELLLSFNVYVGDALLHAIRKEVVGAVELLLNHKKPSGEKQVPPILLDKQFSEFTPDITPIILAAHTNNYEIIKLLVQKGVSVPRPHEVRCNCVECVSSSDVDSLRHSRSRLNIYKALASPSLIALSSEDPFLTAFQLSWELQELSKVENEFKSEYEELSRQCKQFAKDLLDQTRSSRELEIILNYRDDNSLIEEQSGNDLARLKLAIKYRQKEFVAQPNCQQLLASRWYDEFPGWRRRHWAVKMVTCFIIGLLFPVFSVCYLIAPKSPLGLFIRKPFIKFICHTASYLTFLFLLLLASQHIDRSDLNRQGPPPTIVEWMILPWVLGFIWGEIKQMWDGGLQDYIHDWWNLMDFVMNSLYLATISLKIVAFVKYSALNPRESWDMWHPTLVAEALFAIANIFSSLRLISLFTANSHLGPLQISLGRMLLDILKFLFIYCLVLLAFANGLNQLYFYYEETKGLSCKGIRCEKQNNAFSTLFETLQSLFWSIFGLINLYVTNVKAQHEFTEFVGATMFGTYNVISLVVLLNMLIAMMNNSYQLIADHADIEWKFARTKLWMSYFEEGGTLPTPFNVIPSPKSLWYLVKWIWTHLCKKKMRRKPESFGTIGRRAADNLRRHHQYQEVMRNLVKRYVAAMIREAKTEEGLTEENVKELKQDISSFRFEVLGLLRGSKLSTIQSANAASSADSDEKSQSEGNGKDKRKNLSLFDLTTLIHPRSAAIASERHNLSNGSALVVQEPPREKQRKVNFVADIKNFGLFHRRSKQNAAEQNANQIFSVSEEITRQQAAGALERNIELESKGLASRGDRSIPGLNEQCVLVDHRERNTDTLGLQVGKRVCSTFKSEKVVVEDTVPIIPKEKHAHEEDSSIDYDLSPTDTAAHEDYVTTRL
TRPC6 inh: mouse TRPC6 channel inhibitors, primary screen, cell-based, HEK293, membrane potential dye; ACh-evoked depolarization; active compounds read low; B-score at 10 µM; Short transient receptor potential channel 6 (Mus musculus), Q61143; hit rate 1.1% among 310,000;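 active = B-score under library mean minus 3 SD, initial fluorescence not abnormally high, positive integrated signal ratio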;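 also: B-score derived from integrated fluorescence ratio over the kinetic read; more negative B-score means stronger inhibition of depolarization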
TRPC4 inh: inhibitors of mouse TRPC4 channel, primary screen, Fluo4 calcium, HEK293 TRPC4beta/mu-opioid cells | B-score at 10 µM | DAMGO-evoked Fluo4 calcium flux; active compounds read low | hit rate 0.39% among 300,000 | Short transient receptor potential channel 4 (Mus musculus), Q9QUQ5;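 active = B-score over 3 SD under the library average, no early fluorescence shift, positive overall ratio signal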
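Test system – stable TRPC4beta/mu-opioid receptor HEK293 cells · Probe or stimulus – DAMGO, a submaximal dose followed by a maximal one · Dosing – one concentration per compound · Signal – Fluo4 calcium fluorescence by kinetic imaging, 5 s 1 Hz baseline · Evaluation – per-well B score of integrated baseline-normalized Fluo4 ratio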
TRPC6 activator: mouse TRPC6 channel activators, primary screen, cell-based, HEK293, membrane potential dye; Short transient receptor potential channel 6 (Mus musculus), Q61143; HEK293-TRPC6 membrane potential dye fluorescence; active compounds read high; B-score at 10 µM; hit rate 0.13% among 310,000;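 active = B-score of the integrated fluorescence ratio above library mean plus 3 SD, and starting fluorescence ratio within library mean plus 5 SD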;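 also: higher score means more depolarization so channel activation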
TRPC4 agonist: activators of mouse TRPC4 channel, primary screen, Fluo4 calcium, HEK293 TRPC4beta/mu-opioid cells | Fluo4 calcium fluorescence; active compounds read high | Short transient receptor potential channel 4 (Mus musculus), Q9QUQ5 | hit rate 0.49% among 310,000 | B-score at 10 µM;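 active = B-score above 5 SD of library B-scores, and initial fluorescence ratio not above library mean plus 5 SD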;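 also: positive B-score marks a calcium rise read as TRPC4 activation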
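Incubation: 45 min room-temperature Fluo4 loading, 110 s read / System: HEK293 cells stably co-expressing mouse TRPC4beta and mu-opioid receptor / Signal: Fluo4 fluorescence, kinetic / Control set: buffer (low) and maximal DAMGO (high) / Measure: integrated baseline-normalised fluorescence ratio, converted to per-well B score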
The depositor's hits bear a star; i = inactive. Sampled rows, rich in hits. Any-hit rate of the full collection: about 2.3%.

SMILES	TRPC4 PAM	TRPC6 inh	TRPC4 inh	TRPC6 activator	TRPC4 agonist
OC(CNCCC(c1ccccc1)c1ccccc1)COc1ccccc1 (stereo not drawn)	i	i	i	i	i
NNC(=O)c1[nH]c2ccc([N+](=O)[O-])cc2c1-c1ccccc1	i	i	-6*	i	i
COc1ccc(CCNCc2c(OC)ccc3ccccc23)cc1OC	i	i	i	i	i
CCn1ccnc1CN(C)C(=O)C1CCC(=O)N(CCc2cccc(F)c2)C1 (stereo not drawn)	i	i	i	i	i
CCS(=O)(=O)c1nn2c(N)c(/C=C3/C=CC(=O)C(OC)=C3)c(=O)nc2s1	i	i	i	i	i
CCOc1ccc(NC(=O)N(CCN(C)C)C(C)c2cccnc2)cc1 (stereo not drawn)	i	i	i	i	i
O=C(COC(=O)c1ccccn1)Nc1nc(-c2ccccc2)cs1	i	i	-6*	i	i
CC(C)OCCCNC(=O)C1CCC(CNS(=O)(=O)c2cccc3nsnc23)CC1 (stereo not drawn)	i	i	i	i	i
Cc1cccc(-n2c(CNC(=O)c3ccc(S(=O)(=O)N4CCCCC4)cc3)n[nH]c2=S)c1	i	i	i	i	i
CN1CCN(C2=Nc3cc(F)ccc3Cc3ccccc32)CC1	i	-5.2*	i	i	i
Clc1ccc(CONc2ncnc3nonc23)c(Cl)c1	30*	i	i	i	i
O=C(CSc1nnc(-c2ccc(Cl)cc2Cl)n1C1CCCCC1)NC1CCS(=O)(=O)C1 (stereo not drawn)	i	i	-6*	i	i
Nc1cc(N2CCCCC2)c([N+](=O)[O-])cc1Cl	i	i	-6*	i	i
CCOc1ccc(S(=O)(=O)N2CCN(C(=S)NC3CC3)CC2)cc1	18*	i	i	i	i
Cc1ccc2sc(N(CCCN(C)C)C(=O)c3ccc(S(=O)(=O)N4CCc5ccccc5C4)cc3)nc2c1C	i	i	i	i	i
Cc1ccc(-c2nnn(CC(=O)N(c3ccccc3)C(C(=O)NCC3CCCO3)c3cccs3)n2)o1 (stereo not drawn)	i	i	i	i	i
O=C(Nc1ccccc1)C1CC(=O)N(Cc2ccccc2)C1 (stereo not drawn)	i	i	i	i	i
CCOc1c(C)cnc2c1c(=O)n(CC(=O)NCC1CCCO1)c(=O)n2C (stereo not drawn)	i	i	i	i	i
O=C(Cc1nc2ccccc2[nH]1)c1ccc([N+](=O)[O-])cc1	i	i	-6*	i	i
CC(=O)Nc1ccc(N2CCOCC2)c(Cl)c1	i	i	i	i	i
CC(=O)c1ccc(N2CCN(C(=O)c3ccc(Cn4c(=S)[nH]c5ccc(N6CCOCC6)cc5c4=O)cc3)CC2)cc1	14*	i	i	i	i
Cn1c(=O)c(C=Nc2ccccc2)c(O)c2ccccc21	i	i	i	i	i
Cc1cc(OCCNCCO)cc(C)c1Cl	26*	i	i	i	94*
Cc1cc(C)nc(SC2CCCCC2NS(=O)(=O)c2ccccc2)n1 (stereo not drawn)	i	i	i	i	i
Cc1ccccc1OCC(=O)NNC(=S)NC(=O)c1ccco1	i	i	i	i	88*
COc1ccc(-c2cc(-c3ccccc3)nc(NN)n2)cc1OC	i	i	i	i	i
CC1CN(CC(=O)NCc2ccc(F)cc2)CC(C)O1 (stereo not drawn)	i	i	i	i	i
COc1ccc(Cl)cc1C(=O)NCCN(C)C	28*	i	i	i	i
